Yeast lifespan up: yeast lifespan extension; S. cerevisiae growth with nicotinamide, OD615; deaD strain in restrictive glucose medium; inhibition of the nicotinamide effect, % at 10 µM; hit rate 0.68% among 130,000; AID 775;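 active = inhibition above a set limit, placed 3 SD over the median of all compounds, cut at about 26% in these data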;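 also: 0% = nicotinamide-treated wells and 100% = cells grown without nicotinamide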
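System: DeaD-strain S. cerevisiae / Buffer or medium: CSMM-D, restrictive glucose (dextrose) synthetic minimal medium / Probe or stimulus: nicotinamide, 1.5 mM, co-present with compound / Compound: one concentration, 10 µM, DMSO 0.25% / Incubation: 48 h compound exposure at 30 °C, humidified / Technique: optical density (absorbance) at 615 nm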
Efa HMGR inh: E. faecalis class II HMG-CoA reductase inhibition; inhibition, % at 10 µM; purified E. faecalis HMGR, NADPH absorbance 340 nm kinetic; hit rate 0.41% among 190,000; AID 1066;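 active = inhibition above a set limit, the median over all tested compounds plus 3 SD, cut at about 9.5% in these data; inconclusive = no clear call, values can overlap the other calls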;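 also: enzyme runs in reverse so mevalonate oxidation gives rising NADPH absorbance; 0% = complete reaction with DMSO and 100% = background rate lacking mevalonate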
BB579 growth dn: chemicals that inhibit yeast BB579 growth in restrictive medium (lifespan-shortening candidates) | S. cerevisiae BB579 growth, OD615, 48 h | AID 804 | inhibition, % at 10 µM | hit rate 0.51% among 140,000;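 active = inhibition above a set limit, 3 SD over the mean compound inhibition, cut at about 44% in these data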
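System: Saccharomyces cerevisiae DeaD strain BB579, replicative lifespan model yeast | Buffer or medium: Restrictive glucose-based CSMM-D medium | Times: 4 h preincubation and 48 h exposure at 30 °C | Detection: OD615 turbidity measurement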
RAM network inh: inhibitors of the yeast RAM network | S. cerevisiae dse1pr::URA3 reporter, 5-FOA growth OD615, 2 d; analog-sensitive cbk1-as2 kinase mutant strain | inhibition, % at 50 µM | hit rate 1.8% among 190,000;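 active = inhibition above a set limit, 3 SD over mean compound inhibition, cut at about 8.4% in these data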;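 also: 0% = DMSO-only wells with no growth and 100% = 10 µM 1-NA-PP1 full growth; inhibition rescues growth on 5-FOA so higher OD means more RAM inhibition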
INS promoter inh: TRM-6 insulin promoter activity inhibition; TRM-6 cells, insulin promoter-eGFP reporter, imaging; reporter expression induced with tamoxifen; hit rate 0.9% among 130,000; inhibition, % at 2 µM;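 active = inhibition above the mean plus 3 SD, with well images judged a real hit on visual review, cut at about 60% in these data, passing the limit was not always enough; inconclusive = inhibition over the cutoff but images rejected on review; inactive = inhibition not above the cutoff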
Active calls of the source: *; ? = inconclusive; . = no result given; ! = not active in a repeat. Sampled rows, rich in hits. Any-hit rate of the full collection: about 3.7%.

SMILES	Yeast lifespan up	Efa HMGR inh	BB579 growth dn	RAM network inh	INS promoter inh
COc1cc(S(=O)(=O)Nc2cccc(C)c2)ccc1N=Cc1c(C)[nH]n(-c2ccccc2)c1=O	-5	2	-33	8.5*	-30
Cc1c(Cl)c([N+](=O)[O-])nn1CCCC(=O)Nc1c(Cl)cccc1Cl	4	-13	-67	9.9*	20
CCOC(=O)c1c(N)nn(C(C)=O)c1-c1ccccc1	-15	-4	-20	0	18
CCOC(=O)c1c(NC(=O)c2cccs2)sc(CC)c1-c1cccs1	-11	-2	-55	10*	35
O=C(COC(=O)c1cc(Br)ccc1Cl)NC1CCCC1	.	-2	.	4	.
CCC(=O)Nc1cccc(NC(=O)c2ccccc2Br)c1	-2	-5	15	2	.
CN(c1ccc(C(=O)NCCSC(C)(C)C)cc1)S(=O)(=O)c1ccccc1	.	-2	.	1	0
CC(C)n1nc(C(=O)Oc2ccc(Cl)cc2)c2ccccc2c1=O	29*	0	-32	7	7
O=C(OCc1ccc([N+](=O)[O-])cc1)C1CCN(S(=O)(=O)c2ccccc2)CC1	0	0	-28	9.1*	-13
CC(=O)Cc1nsc(NC(=O)c2cccc(F)c2)n1	.	5	.	0	64
COCCn1c(SCC#N)nnc1-c1ccc([N+](=O)[O-])cc1	.	-4	.	0	.
COc1ccc(C(=O)/C=C/Nc2ccc(S(=O)(=O)Nc3nc(C)cc(C)n3)cc2)cc1OC	9	-8	6	4	.
COc1cccc(C(=O)Nc2sc3c(c2C#N)CCN(C(C)=O)C3)c1	.	-3	.	5	-55
N#Cc1c(-c2ccccc2)ccnc1N1CCOCC1	.	-3	.	0	.
Cc1c(O)c(S(=O)(=O)c2ccccc2)c(=O)n(-c2ccccc2)c1-c1ccccc1	26	1	-52	5	-25
Cc1cc(C(=O)Nc2ccc3c(c2)OCCO3)c(C)o1	-25	-1	-36	0	-34
Cc1cccc(COCC(Cc2ccccc2)N2CCN(C(=O)c3ccc(Cl)c(Cl)c3)CCC2=O)c1 (stereo not given)	16	-5	-35	10*	-32
Cc1ccc2nc(-c3ccc(NC(=O)CCN4C(=O)c5ccccc5C4=O)cc3)sc2c1	-6	-5	-33	3	.
CCOc1ccc(/C=C2\SC(=S)N(Nc3ccccc3)C2=O)cc1OC	1	-2	-38	7	10
CCOC(=O)c1c(-c2cccc([N+](=O)[O-])c2)csc1NC(=O)C1CCCCC1	.	-1	-31	8.6*	.
Cc1cc(C(=O)N/N=C/c2cccc([N+](=O)[O-])c2O)n[nH]1	-3	0	44*	3	.
CCOc1nc(-c2ccccc2)ccc1-c1noc(-c2cccs2)n1	0	0	-2	11*	-31
C/C(=N\Nc1nc(Cl)c(Cl)cc1Cl)c1ccc(S(=O)(=O)NCc2ccco2)cc1	2	-9	-40	4	-6
Cc1ccc2[nH]c(C(=O)NN=C3CCCCC3)c(-c3ccccc3)c2c1	.	-3	.	3	.
CCc1ccc(NC(=O)N(Cc2ccco2)C(C)c2cccs2)cc1 (stereo not given)	-19	-1	-35	11*	14
SMILES	Yeast lifespan up	Efa HMGR inh	BB579 growth dn	RAM network inh	INS promoter inh
COc1ccc(N=Nc2nc(-c3ccccc3)c(-c3ccccc3)[nH]2)cc1	-2	-2	-27	11*	-10
Cc1ccc(Sc2cnn(-c3ccccc3)c(=O)c2Cl)cc1	31*	-4	-9	2	.
COc1ccc(-c2n[nH]c(C(F)(F)F)c2-c2cc3ccccc3o2)c(O)c1	-29	-3	100*	-1	-9
Cc1[nH][nH]c(=O)c1C(c1c(C)[nH][nH]c1=O)c1cn(Cc2ccc(F)cc2)c2ccccc12	0	53*	-35	0	-8
CCOc1ccc2oc(C(=O)OCC(=O)NC3CC3)c(C)c2c1	.	-7	.	2	.
CC(=O)Nc1nc(-c2ccc([N+](=O)[O-])cc2)cs1	.	-4	.	3	8
CCCSc1ccc(-c2nn(-c3ccccc3)cc2/C=C(/C#N)C(=O)N2CCOCC2)cc1	10	-2	-43	8.8*	.
N/C(Cc1ccc(Cl)cc1)=N\OC(=O)c1cccc2ccccc12	-11	-3	99*	1	-57
Cc1ccc(/C(=N/Nc2nc3ccccc3s2)C2=C(O)c3ccccc3C2=O)cc1	.	-4	.	8	8
COC(=O)c1nn(-c2cccc(C)c2)c2nnc(Cc3ccc(C)cc3)c(=O)n12	18	-3	-3	0	46
O=C(Nc1cccc(C(F)(F)F)c1)NC1CCCCC1	-4	4	-66	2	-36
CCCc1cc(=O)[nH]c(SCC(=O)Nc2ccc(C)cc2)n1	.	-2	.	8.5*	.
CCOc1ccc(C)cc1S(=O)(=O)n1ccc(C)n1	19	3	-42	1	6
COc1ccc(-c2csc(NC(=O)C3COc4ccccc4O3)n2)cc1OC (stereo not given)	.	-5	.	10*	.
Cc1ccc(NC(=O)ON=C2CCCC2)cc1	-13	-6	95*	0	-11
CCOC(=O)c1ccc(N=c2sc(C(=O)OC)cc(=O)n2CCCN2CCOCC2)cc1	-9	-7	-51	0	.
COc1cc(OC)c(NC(=O)c2c(-c3ccccc3)noc2C)cc1Cl	-4	2	-41	3	79*
COc1ccc(NCc2nc3ccccc3n2CCOc2ccccc2)cc1	56*	-2	22	0	18
CSc1ncccc1C(=O)OCC(=O)Nc1cc(C(F)(F)F)ccc1N1CCOCC1	-18	8	-71	0	.
COc1ccc(S(=O)(=O)N2CCCCC2)cc1C(C)C	5	-4	-24	10*	18
O=C(COC(=O)CC12CC3CC(CC(C3)C1)C2)Nc1cccnc1Cl	.	-3	.	-1	5
OCCCC1CCCN(Cc2cn[nH]c2-c2ccc(F)cc2F)C1 (stereo not given)	.	-1	.	0	.
N#Cc1ccc(C(=O)Nc2nc(SCc3ccc(Cl)cc3)n[nH]2)cc1	.	-5	.	1	.
Cc1cc(SCC(=O)c2cccs2)nc2ccccc12	-5	-3	-15	3	.
CCOC(=O)c1c(-c2cccs2)csc1NC(C)=O	.	-8	-34	4	25
SMILES	Yeast lifespan up	Efa HMGR inh	BB579 growth dn	RAM network inh	INS promoter inh
COc1ccc(C)cc1-n1nnnc1SC/C(O)=C(\C#N)c1nc2ccccc2[nH]1	-2	-5	-4	9.1*	50
O=C1c2ccccc2-c2nc3ccccc3n21	.	-4	-16	0	-74
CCOC(=O)C1=C(C)N=c2s/c(=C3\C(=O)Nc4ccccc43)c(=O)n2C1c1ccc2c(c1)OCO2 (stereo not given)	-10	-2	-26	10*	-24
Cc1c(Cl)cccc1N=Cc1ccc([N+](=O)[O-])s1	-30	-11	57*	-2	.
C=C(C)CNC(=S)Nc1cccc(S(=O)(=O)NC2=NCCC2)c1	.	1	.	0	.
Cc1noc(/C=C/c2ccc(-c3ccccc3Cl)o2)c1[N+](=O)[O-]	-5	-3	-37	8.9*	.
CCCCCn1c(SCC(=O)OCC)nc2cc(C(=O)NCc3ccco3)ccc2c1=O	-1	1	-33	11*	-29
